From PubChem
In the library only some 0.61% were active in any assay of this set; here they are far more common.
E-sel inducer: E-selectin induction in HUVECs, primary screen, imaging, HUVEC, immunofluorescence imaging, single point; P16581; normalized: neutral wells 0, TNF-alpha wells 100; activation, % at 7.58 µM; 0.37% of 260,000 active; AID 686992, 2013;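 active means mean E-selectin-positive cell signal at least 10% of the positive control, reached in at least 60% of replicates, without over 20% cell loss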
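Assay system: HUVEC primary endothelial cells. Input: 3,000 HUVEC seeded per well. Doses: one compound dose added by pin transfer. Read-out basis: % PE-positive cells. Benchmarks: TNF-alpha high, DMSO low. Detection: immunofluorescence imaging. Buffer or medium: EGM-2, gelatin.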
XiGFP reactiv: activators of inactive X chromosome reactivation, primary screen, imaging, XiGFP fibroblasts, GFP high-content imaging, set 2; XiGFP mouse fibroblasts, % GFP-positive cells imaging, 3 d; cells co-treated with 5-aza-dC sensitizer; scaled so ellipticine positive control = 100%; activation, % at 7.58 µM; 0.055% of 360,000 active; AID 743238, 2013;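 active means mean normalized replicate activation at least 10% and every replicate at or above 10%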
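Material: SV40-immortalized XiGFP fibroblast cells, line 68-5-11 | Buffer or medium: DMEM containing 5-aza-dC | Dosing: One concentration, pinned | Times: 3 d treatment, 15 min room-temperature fixation | Controls: Ellipticine 6 µM positive control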
CFTR F508del cor: F508del CFTR correction, initial screen, CFBE line, single point; CFBE cells, YFP halide quenching; stimulated with forskolin plus potentiator P3; % fluorescence drop versus neutral controls; activity (quench increase), % at 7.58 µM; 0.36% of 350,000 active; AID 720511, 2013;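 active means mean added fluorescence quench of at least 8% versus neutral control, with both replicates also reaching 8%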;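 further: cells transiently co-express mutant CFTR-F508del with the halide-sensitive YFP; corrector assay measuring rescue of mutant channel to the surface after 24 h compound exposure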
Each line names hits and unclear results; the compound was inactive in the other large screens.

CC(C)NC(=O)Nc1ccc2c(c1)CC(=O)N([C@@H](C)CO)C[C@H](C)[C@H](CN(C)Cc1ccc(C(=O)O)cc1)O2	E-sel inducer 42
C[C@@H]1CCCCO[C@H](CN(C)C(=O)C2CCCCC2)[C@H](C)CN([C@@H](C)CO)C(=O)c2cc(NC(=O)c3ccccc3)ccc2O1	none
CCOC(=O)c1c(-c2ccc(OC)cc2)csc1/N=C/N(C)C	none (no result: CFTR F508del cor)
C[C@@H]1CN([C@@H](C)CO)S(=O)(=O)c2ccc(C#Cc3ccccc3)cc2O[C@H]1CN(C)C(=O)c1ccccn1	none
CCC(=O)Nc1ccc2c(c1)C(=O)N(C)C[C@@H](OC)[C@@H](C)CN(C(=O)c1ccc(F)cc1)[C@@H](C)CO2	none
CCOc1ccc2[nH]c(C(=O)N/N=C/c3ccc(OC)cc3)cc2c1	CFTR F508del cor 18.0 (no result: E-sel inducer)
COc1ccc(S(=O)(=O)N(C)C[C@H]2Oc3ccc(NC(=O)Nc4ccc(F)cc4)cc3C(=O)N([C@H](C)CO)C[C@@H]2C)cc1	none
C[C@@H]1CN([C@@H](C)CO)C(=O)c2cc(NC(=O)Cc3cn(C)c4ccccc34)ccc2O[C@H]1CN(C)Cc1ccc2c(c1)OCO2	E-sel inducer 39
C[C@H](NC(=O)C[C@H]1C[C@H]2c3cc(NS(C)(=O)=O)ccc3O[C@H]2[C@@H](CO)O1)c1ccccc1	none
O=C(c1cc(=O)[nH]c2ccccc12)N1CCN(c2ccc([N+](=O)[O-])cc2)CC1	E-sel inducer 33 (no result: XiGFP reactiv)
COCC(=O)N1CC2(CCN(Cc3ccccc3)CC2)c2c([nH]c3cc(OC)ccc23)[C@H]1CO	CFTR F508del cor 13
CN(C)C(=O)C[C@H]1CC[C@H](NC(=O)NC2CCCCC2)[C@@H](CO)O1	none
COc1ccc2c(c1)C(=O)CC(c1ccc(OC)c(OC)c1)O2 (centres undefined)	none
O=C(COC(=O)Cc1cccs1)Nc1cccc(S(=O)(=O)N2CCOCC2)c1	none
C[C@@H]1CN([C@H](C)CO)C(=O)Cc2cc(N(C)C)ccc2O[C@H]1CN(C)C(=O)Nc1ccc(F)cc1	none
Cc1noc(C)c1NC(=O)Nc1ccc2c(c1)C(=O)N([C@@H](C)CO)C[C@@H](C)[C@@H](CN(C)C(=O)c1ccccc1)OCCCC[C@@H](C)O2	none
C[C@H]1CN([C@@H](C)CO)C(=O)c2cccc(NC(=O)NC3CCCCC3)c2O[C@H]1CN(C)C(=O)Nc1ccc(F)cc1	none
N#CC1(NC(=O)CN2C(=O)c3ccccc3C2=O)CCCCC1	E-sel inducer 49.9
Cc1c(O)nc2ccccn2c1=O	E-sel inducer 71
C[C@@H]1CN([C@@H](C)CO)C(=O)c2cc(NC(=O)Nc3cccc4ccccc34)ccc2O[C@@H]1CN(C)C(=O)Nc1ccccc1	none
COc1ccc(S(=O)(=O)N(C)C[C@@H]2Oc3ccc(NC(=O)c4ccncc4)cc3C(=O)N([C@@H](C)CO)C[C@H]2C)cc1	none
CC(=O)Nc1ccc(NC(=O)C2CCCN2C(=O)Nc2cccc(F)c2)cc1 (centres undefined)	none (no result: E-sel inducer)
CCOC(=O)c1c(C)[nH]c(C)c1C(=O)COC(=O)c1ccc([N+](=O)[O-])s1	CFTR F508del cor 9.3
COc1cccc(NC(=O)N(C)C[C@@H]2Oc3ncc(C4=CCCCC4)cc3C(=O)N([C@@H](C)CO)C[C@@H]2C)c1	none
C[C@H]1CN([C@@H](C)CO)C(=O)c2cccc(NC(=O)Nc3ccc4c(c3)OCO4)c2O[C@@H]1CN(C)S(=O)(=O)c1cccs1	none
CC(C)NC(=O)Nc1ccc2c(c1)CC(=O)N([C@@H](C)CO)C[C@@H](C)[C@@H](CN(C)Cc1ccc(C(=O)O)cc1)O2	none
CN(C(=O)c1ccccc1C(=O)OCC(=O)Nc1ccc(OC(F)F)cc1)c1ccccc1	none
O=C(CN(C(=O)c1csnn1)c1ccc2c(c1)OCCO2)NCc1ccc(F)cc1	E-sel inducer 39.0
O=C(CN1CCCC1)N/N=C/c1c(O)ccc2ccccc12	CFTR F508del cor 10.0 (no result: E-sel inducer)
Cc1ccc(Cc2c(-c3ccc(C)cc3)nc3c(C)cc(Br)cn23)cc1	CFTR F508del cor 11
O=C(C[C@H]1C[C@@H]2c3cc(NC(=O)NC4CCCC4)ccc3O[C@@H]2[C@H](CO)O1)NCCN1CCCCC1	none
CCOC(=O)[C@H](CCc1ccccc1)N[C@@H](C)C(=O)N1[C@H](C(=O)O)C[C@@H]2CCC[C@@H]21	CFTR F508del cor 12
C[C@H]1C[C@H]2[C@@H]3CCC4=CC(=O)C=C[C@]4(C)[C@@]3(Cl)[C@@H](O)C[C@]2(C)[C@@]1(O)C(=O)CO	none
O=C(c1ccc(Br)cc1)c1cc([N+](=O)[O-])ccc1N1CCOCC1	CFTR F508del cor 11.8
COc1ccc2cc(C(=O)N/N=C/c3cc(OC)c(OC)c(OC)c3)[nH]c2c1	none
COc1cc2oc(=O)cc(-c3ccc(-c4ccc(O)cc4)cc3)c2c(OC)c1OC	none (no result: E-sel inducer)
